Experimental data taken from ChEMBL document CHEMBL2434885, “cis-Dichloroplatinum(II) complexes tethered to dibenzo[c,h][1,6]naphthyridin-6-ones: synthesis and cytotoxicity in human cancer cell lines in vitro” (Eur J Med Chem, 2013).

Columns and labels:
Format in all cases: functional, cell-based
HCT-116 = assay: Cytotoxicity against human HCT116 cells after 72 hrs by crystal-violet staining-based spectrophotometric analysis; conditions: HCT-116, 72 h
Procedure, shortened: (§1)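 Subconfluent, exponentially growing, mycoplasma-free monolayers in RPMI 1640 + 10% FBS, 5% CO2. Cells treated 72 h with 0–500 µM (compounds in physiological serum, or in DMF at ≤3% final). Cells then PBS-washed, ethanol-fixed, stained with 1% crystal violet and eluted in 33% acetic acid, with A570 read. Triplicates, three independent experiments. IC50 taken from concentration–response curves as 50% growth inhibition.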

SW480 = assay: Cytotoxicity against human SW480 cells after 72 hrs by crystal-violet staining-based spectrophotometric analysis; conditions: SW480, 72 h; procedure, shortened: as §1
HT-29 = assay: Cytotoxicity against human HT-29 cells after 72 hrs by crystal-violet staining-based spectrophotometric analysis; conditions: HT-29, 72 h; procedure, shortened: as §1

| Compound | IC50 (HCT-116) [µM] | IC50 (SW480) [µM] | IC50 (HT-29) [µM] |
| --- | --- | --- | --- |
| NCCNCCn1c(=O)c2cc([N+](=O)[O-])ccc2c2cnc3cc4c(cc3c21)OCO4 | 25 | 40.7 | 43 |
| NCCNCCCn1c(=O)c2cc([N+](=O)[O-])ccc2c2cnc3cc4c(cc3c21)OCO4 | 12.2 | 30.1 | 22.2 |
| NCCNCCCCCn1c(=O)c2cc([N+](=O)[O-])ccc2c2cnc3cc4c(cc3c21)OCO4 | 25.2 | 50.7 | 47.6 |
| NCCNCCCCCCn1c(=O)c2cc([N+](=O)[O-])ccc2c2cnc3cc4c(cc3c21)OCO4 | 15.4 | 24 | 30.8 |
| NCCNCCCCn1c(=O)c2cc([N+](=O)[O-])ccc2c2cnc3cc4c(cc3c21)OCO4 | 30.7 | 43.7 | 41.2 |
